# RGS4 block: RGS4 inhibitors, primary screen, cell-based, HEK293 M3R inducible RGS4, calcium flux; Fluo-4 calcium flux; stronger effect = higher value; triggered by carbachol at its EC20; AID 463165, 2010; 0.45% of 310,000 active; Regulator of G-protein signaling 4 (Homo sapiens), P49798; B-score at 10 µM;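 active = B-score, a plate-corrected calcium signal, over three deviations above library mean, with baseline fluorescence within five deviations of library mean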;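 also: RGS4 expression induced by doxycycline in cells with stable M3 receptor; B-score is computed from the integrated fluorescence ratio over baseline after carbachol; higher B-score means a larger calcium signal and so more RGS4 inhibition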
# Target sequence (P49798 whole entry, looked up): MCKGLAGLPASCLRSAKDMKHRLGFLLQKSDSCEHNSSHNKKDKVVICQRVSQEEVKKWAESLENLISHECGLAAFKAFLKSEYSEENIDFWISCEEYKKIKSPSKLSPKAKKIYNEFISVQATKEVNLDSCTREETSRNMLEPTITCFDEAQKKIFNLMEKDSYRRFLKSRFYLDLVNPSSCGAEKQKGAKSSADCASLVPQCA
# RGS4 act: RGS4 potentiators or activators, primary screen, cell-based, HEK293 M3R inducible RGS4, calcium flux | carbachol calcium flux Fluo4; stronger effect = lower value | B-score at 10 µM | 0.92% of 310,000 active | AID 463111, 2010;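 active = B-score of the integrated calcium signal more than 4 SD below the library mean, with starting fluorescence not abnormally high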;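 also: negative B-score means reduced calcium response which marks RGS4 activation or potentiation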
#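 Test system: HEK293 cells with stable M3R and inducible RGS4; also added: carbachol at ECmax as muscarinic agonist stimulus; schedule: dye loading 30 min 37 °C, buffer rest 30 min RT; technique: kinetic calcium fluorescence imaging with Fluo4-AM dye, 2 µM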
# MrgX1 antagonist: antagonists of human MrgX1 receptor, primary screen, HEK293 cells, Fluo-4 calcium flux; AID 588676, 2011; 1.3% of 310,000 active; B-score at 10 µM; Mas-related G-protein coupled receptor member X1 (Homo sapiens), Q96LB2; BAM8-22 antagonism; stronger effect = lower value;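 active = calcium-response B-score plate-corrected more than 3 library SD below zero, starting fluorescence within 5 deviations, no agonist response on first addition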;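 also: peak minus trough fluorescence over baseline after final BAM8-22 challenge near maximal dose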
# Target sequence (Q96LB2 whole entry, looked up): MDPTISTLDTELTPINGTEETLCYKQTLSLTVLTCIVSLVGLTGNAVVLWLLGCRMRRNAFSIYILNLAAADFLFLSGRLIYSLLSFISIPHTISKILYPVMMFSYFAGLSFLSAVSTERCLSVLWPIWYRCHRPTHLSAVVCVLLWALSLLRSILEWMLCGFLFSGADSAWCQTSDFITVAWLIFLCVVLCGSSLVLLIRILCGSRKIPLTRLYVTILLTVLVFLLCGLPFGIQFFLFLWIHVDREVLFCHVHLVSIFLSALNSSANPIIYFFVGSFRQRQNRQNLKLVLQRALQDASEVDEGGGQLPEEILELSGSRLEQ
# MrgX1 agonist: agonists of human MrgX1 receptor, primary screen, HEK293 cells, Fluo-4 calcium flux. Fluo-4 calcium fluorescence, agonist mode; stronger effect = higher value. 0.44% of 310,000 active. AID 588627, 2011. B-score at 10 µM;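 active = calcium response B-score plate-corrected fluorescence ratio at least 3 library SD, with starting fluorescence B-score inside 5 SD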
#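 System – MrgX1-expressing HEK293 cells · Incubation – cells plated overnight, dye loaded 0.5 h 37 °C, 0.5 h room temperature · Technique – kinetic Fluo-4 NW fluorescence of intracellular calcium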
# MrgX1 allo act: positive allosteric modulators of MrgX1, primary screen, HEK293 cells, Fluo-4 calcium flux; Mas-related G-protein coupled receptor member X1 (Homo sapiens), Q96LB2; FDSS; stronger effect = higher value; B-score at 10 µM; 0.63% of 310,000 active; AID 588675, 2011;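 active = plate-corrected calcium response at least 3 library SD above typical, normal starting fluorescence, not activating the receptor alone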;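 also: compound read alongside a low EC10 to EC30 dose of BAM8-22 agonist; peak minus trough fluorescence over baseline measured at the second addition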
# Active calls of the source: *; i = inactive; · = no result given. A selection: hits, their analogues and other compounds. The true share with any hit is near 3.5%.
SMILES,RGS4 block,RGS4 act,MrgX1 antagonist,MrgX1 agonist,MrgX1 allo act
COc1ccccc1N(CC(=O)Nc1c(C)n(C)n(-c2ccccc2)c1=O)S(=O)(=O)c1ccc(C)cc1,i,i,-5.48*,i,i
CCc1ccc(Nc2n[n+](-c3ccccc3)c(-c3ccc(N(CC)CC)cc3)s2)cc1,i,i,i,44.7*,i
CN1c2ccccc2C(C)(C)C12CC(c1ccc(S(=O)(=O)N3CCCCC3)cc1)=NO2 (centres undefined),i,i,i,i,i
COC(=O)c1sc(NC(=S)NNC(=O)c2c(Br)c(C)nn2C)c(C(=O)OC)c1C,i,i,-5.11*,i,i
CCn1ccnc1CN(C)C(=O)c1cc(COc2ccccc2SC)on1,i,-7.59*,i,i,i
O=C(Nc1cccc(NC(=O)c2ccco2)c1)c1cccc(Br)c1,i,i,i,i,i
CCOc1ccc(Br)cc1/C(C)=N\NC1=NCCN1,i,-6.97*,i,i,i
O=C(COc1cc2oc(=O)c3c(c2cc1Cl)CCC3)Nc1ccc(CN2CCOCC2)cc1,i,i,i,i,i
COc1ccc2oc(-c3ccc(NC(=O)c4ccc(N5CCOCC5)c([N+](=O)[O-])c4)cc3)nc2c1,i,i,i,i,i
COc1cccc(CN(C)C(=O)c2cc(-c3ccc(F)cc3)nc3ccccc23)c1,i,-8.12*,-15.2*,i,i
O=C(CCN1C(=O)c2ccc([N+](=O)[O-])cc2C1=O)Nc1ccc(O)cc1C(=O)O,i,i,i,i,i
Cc1ccccc1NC(=O)C1C2CCCCC21 (centres undefined),i,i,i,i,i
Cn1c(S(=O)(=O)c2ccc([N+](=O)[O-])cc2)nc(Br)c1Br,i,i,i,i,i
CCN(CC)CCNC(=O)c1ccc(NC(=O)c2cn(-c3ccc(F)cc3)nc2-c2cccc(OC)c2)cc1,i,-10.9*,i,i,i
CCC(C)N(CCNC(=O)CC1Oc2ccc(C)cc2NC1=O)C1CCCCC1 (centres undefined),i,-7.33*,i,i,i
COc1ccc(CCNc2oc(COc3ccccc3F)nc2C#N)cc1OC,·,·,i,i,i
CCOc1ccc(NC(=O)NNC(=O)COc2ccc3ccccc3c2)cc1,i,i,-6.7*,i,i
O=C(CCC(=O)OCC(=O)c1cccc([N+](=O)[O-])c1)Nc1ccccc1Cl,i,i,-6.98*,i,i
N#C/C(=C/c1ccc(N2CCCCC2)o1)C(=O)Nc1ccc2ccccc2c1,i,i,·,·,·
O=C(Nc1ccc(N2CCN(Cc3ccccc3)CC2)cc1)c1ccco1,i,i,i,i,i
CC(C)c1ccc(/C=C/C(=O)Nc2ccc(CN3CCOCC3)cc2)cc1,i,-8.25*,i,i,i
CC(=O)Nc1sc(C)c(C)c1C(=O)OCC(=O)N(CC(C)C)c1c(N)n(Cc2ccccc2)c(=O)[nH]c1=O,i,-7.75*,i,i,i
Cc1ccc(-c2nnc(N3CCOCC3)c3ccccc23)cc1S(=O)(=O)NCc1cccnc1,i,i,i,i,i
COc1ccc(/C=C/C(=O)Nc2nc(C)c(C(=O)N(C)C)s2)cc1OC,i,i,i,i,i
O=c1/c(=C\c2ccc(O)cc2)sc2n1C(c1ccccc1)C(c1ccccc1)=NN=2 (centres undefined),i,i,i,i,12.6*
SMILES,RGS4 block,RGS4 act,MrgX1 antagonist,MrgX1 agonist,MrgX1 allo act
CC(OC(=O)c1ccccc1Br)C(=O)Nc1nc(-c2cccc([N+](=O)[O-])c2)cs1 (centres undefined),i,i,-5.51*,i,i
Cc1ccc2nc(-c3ccccc3)cc(C(=O)N3CCN(c4ccccc4O)CC3)c2c1,i,-8.58*,i,i,i
c1cncc(-c2nc(NCCCn3ccnc3)c3ccccc3n2)c1,i,-6.99*,i,i,i
COc1ccc(/C=C(\CC(=O)O)c2nc3ccccc3s2)cc1O,i,i,i,i,i
CCCOc1ccc(/C(O)=C2/C(=O)C(=O)N(CCCn3ccnc3)C2c2cccs2)cc1 (centres undefined),i,i,i,i,i
CCOC(=O)c1ccc(N2Cc3ccccc3C2=N)cc1,i,-7.34*,i,i,i
CCOC(=O)CSc1nc2ccc(NC(=O)CSc3nnnn3Cc3ccccc3)cc2s1,i,i,i,i,6.92*
COc1cccc(C2=CC(c3ccccc3)n3ncnc3N2)c1 (centres undefined),i,i,i,i,15.4*
Cc1ccc(C(=O)Nc2nnc(NC(=S)Nc3ccccc3)s2)cc1,i,i,i,i,i
Cc1nc2nc(SCC(=O)NCCCN3CCCCCC3)nn2c(C)c1Cc1ccccc1,i,-7.45*,i,i,i
CN(Cc1ccccc1)C(=O)CN(c1ccccc1Cl)S(C)(=O)=O,i,i,i,i,i
CCN(CC1CCCO1)C(=O)c1cc(COc2ccc(OC)cc2Cl)on1 (centres undefined),i,i,i,i,i
COc1cc(/C=C2/C(=O)NN(c3cccc(C)c3)C2=O)cc([N+](=O)[O-])c1O,i,i,-9.59*,i,i
O=c1c2ccccc2nc(-c2ccc(Cl)c(Cl)c2)n1O,i,i,i,35*,i
CC(Sc1nc(N2CCOCC2)c2c(c1C#N)CC(C)(C)OC2)C(=O)O (centres undefined),i,i,i,i,i
COc1ccc(S(=O)(=O)Nc2ccccc2)cc1,i,i,i,i,i
C/C(=N/NC(=O)CSc1nc2ccccc2n1C)c1ccc(O)cc1,i,i,-4.92*,i,i
O=C(O)CCn1c(SCc2cccc3ccccc23)nc2ccccc21,i,i,i,i,i
S=C(NCCCc1ccccc1)NCc1ccccc1,i,i,i,i,i
O=[N+]([O-])c1ccc(S(=O)(=O)N2CCN(C3CCN(Cc4ccccc4)CC3)CC2)cc1,i,-7.47*,i,i,i
COc1ccc(C[C@H]2CN3C(=NC[C@@H]3Cc3ccccc3)N2CCNC(=O)c2ccc(C)c(Br)c2)cc1,i,i,i,i,i
COc1ccc(NC(=O)CO/N=C2/CCCc3nonc32)c(OC)c1,i,i,-5.49*,i,i
CC1=NN(Cc2ccccc2)C(=O)C1,i,i,i,i,i

# Source: PubChem BioAssay
